# In the library only some 1.9% were active in any assay of this set; here they are far more common.
# ROMK primary: ROMK potassium channel modulators, primary screen, cell-based, thallium flux, MLSMR library; B-score at 10 µM; actives 2% (n = 130,000); Tet-inducible ROMK, thallium flux fluorescence; actives lie on both sides;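 active = signal ratio slope over the read window, or its plate-corrected B-score, at least 3 SD from the plate mean, either direction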;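 note: B-score of the F/F0 ratio slope over 7 to 12 s after thallium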
# Target sequence (P48048 whole entry, looked up): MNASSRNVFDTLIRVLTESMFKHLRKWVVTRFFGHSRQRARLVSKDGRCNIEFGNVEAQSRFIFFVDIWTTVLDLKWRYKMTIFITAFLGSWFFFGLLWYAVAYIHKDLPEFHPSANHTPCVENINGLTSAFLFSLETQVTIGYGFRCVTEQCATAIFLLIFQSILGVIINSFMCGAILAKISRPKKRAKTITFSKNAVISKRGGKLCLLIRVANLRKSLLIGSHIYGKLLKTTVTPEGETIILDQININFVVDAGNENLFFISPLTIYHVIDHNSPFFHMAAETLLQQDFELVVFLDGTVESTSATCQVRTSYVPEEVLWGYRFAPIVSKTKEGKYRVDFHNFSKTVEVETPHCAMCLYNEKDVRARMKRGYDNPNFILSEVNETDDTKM
# bCat nuc transl: modulators of beta-catenin nuclear translocation, primary screen, imaging, HeLa cells, immunofluorescence, high-content. AID 1665, 2009. actives 0.3% (n = 190,000). nuclear translocation activity, % at 5 µM;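 active = nuclear translocation activity above 50% at 5 µM, with a well cell count of 50 or more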;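 note: per-cell ratio of nuclear to cytoplasmic median beta-catenin stain intensity; plate controls were DMSO negative control for no effect and GSK-3 inhibitor IX positive control for full effect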
#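 System: HeLa cells, endogenous beta-catenin; compound dosing: 5 µM primary single dose, 0.1% DMSO, 0.02–20 µM confirmation series; incubation: 24 h compound exposure at 37°C, 5% CO2; signal: beta-catenin immunofluorescence imaging with DAPI; evaluation: % activation, nuclear-to-cytoplasmic median beta-catenin signal ratio per cell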
# MT stabilize HCS: microtubule stabilizers in HeLa cells, primary screen, imaging, high-content imaging | HeLa tubulin immunostaining HCS, 24 h; share of cells brighter than vehicle mean+2SD | % tubulin-high responders, % at 10 µM | actives 0.83% (n = 200,000) | AID 2205, 2009;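 active = plate Z-score above 3 for both tubulin-high and condensed-nucleus cell shares, with cell loss under 80%, at 10 µM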;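 note: anti alpha tubulin signal scored within the nucleus-defined area of each cell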
# * = called active by the depositor; . = not tested or not shown.
SMILES,ROMK primary,bCat nuc transl,MT stabilize HCS
Cc1onc(-c2ccccc2)c1C(=O)Nc1nc2c(s1)CCCC2,0.99,0,19*
COc1ccc(C(=S)N2CCN(c3cccc(Cl)c3)CC2)c(OC)c1,1.6,107*,18*
O=C1CC(=O)C(n2cncn2)C(c2c(F)cccc2Cl)C1 (centres undefined),.,-2,2
C=CCCC(=O)Nc1nc(C)c(-c2csc(Nc3cc(Cl)ccc3OC)n2)s1,.,4,54*
CC(Nc1cccc(F)c1)C(=O)Nc1ccc(S(N)(=O)=O)cc1 (centres undefined),-0.15,-5,3
NC(=O)c1ccccc1NC(=S)NC(=O)CCc1ccccc1,2.6,.,23*
O=C(NC1CCCCC1)C1CCN(S(=O)(=O)c2cccs2)CC1,-0.057,-10,7
COC(=O)c1nnn(-c2cc(Cl)cc(Cl)c2)c1C(=O)OC,.,-1,.
COc1ccccc1-n1cnnc1SCC(=O)Nc1cc(C)on1,-0.42,1,17*
CC(C)c1ccc(C(=O)N(c2ccccn2)C(C)c2ccco2)cc1 (centres undefined),.,3,3
Cc1cc(/C=C(\C#N)C(=O)NC2CCCCCC2)c(C)[nH]1,.,-1,10
Cc1ccc(Cl)cc1N1CCN(S(=O)(=O)c2ccc3[nH]c(=O)c(=O)[nH]c3c2)CC1,0.27,0,3
CCOc1ncccc1C(=O)OCc1ccc(Cl)cc1,-0.096,0,3
CO/N=C/C(=N\Nc1ccc(C)cc1)C(=O)c1ccc(OC)cc1,0.91,.,53*
Cc1ccnc(NC(=O)c2cccc(NS(=O)(=O)c3ccccc3C)c2)c1,.,-1,2
O=C(Nc1ccc(N2CCN(c3ccc(O)cc3)CC2)cc1)Oc1ccccc1,0.33,3,18*
COc1ccc(C2CC(=O)c3cnn(-c4nc(C)cc(C)n4)c3C2)cc1 (centres undefined),-0.014,9,40*
Cc1ccc(CN=C(N)Nc2nc(C)cc(C)n2)cc1,0.75,42,12*
CS(=O)(=O)Nc1nnc(SCC(=O)N(c2ccccc2)c2ccccc2)s1,.,-1,2
O=C(COC(=O)c1ccc(S(=O)(=O)NCc2ccco2)cc1)Nc1ccc(Cl)cn1,-1.1,1,3
CC(C)Cc1nnc(NC(=O)CN2C(=O)c3ccccc3C2=O)s1,-0.019,0,5
O=C(CSc1nnc(-c2ccccc2)c(-c2ccccc2)n1)Nc1ccc(Br)cn1,.,-1,6
Cc1cccc(N(C(=O)c2snc(C(N)=O)c2N)C(C)C(=O)NCC2CCCO2)c1 (centres undefined),-0.32,0,8
COc1ccc(C2C=C(c3ccc(Br)s3)Nc3ncnn32)cc1OC (centres undefined),.,58*,29*
COc1ccc(C(=O)/C(C#N)=N/Nc2ccc([N+](=O)[O-])cc2)cc1,6*,20,12
SMILES,ROMK primary,bCat nuc transl,MT stabilize HCS
O=C(O)c1ccc(OCc2cn3ccccc3n2)cc1,.,-1,.
O=C(N/N=C/c1cccs1)c1cc(-c2cccc3ccccc23)n[nH]1,0.87,120*,20
O=C(N/N=C/c1cn(-c2ccccc2)nc1-c1ccc(F)cc1)c1ccc2c(c1)OCO2,.,1,16*
O=C(CSc1ncn[nH]1)Nc1nc(-c2ccccc2)cs1,.,-2,4
Cc1ccc(OCC(O)Cn2c3ccccc3c3ccccc32)cc1 (centres undefined),.,1,4
Cc1cccc(C(=O)NC2=NCCS2)c1,0.37,0,2
Cc1nn(C)c(Cl)c1CN1CCC(CO)(CCOc2ccccc2)CC1,-1.4,-1,2
Cc1cc(Cn2ccnc2)c(C)cc1Cn1ccnc1,0.24,-1,43*
CCOc1ccccc1C1C2=C(COC2=O)Nc2cc3c(cc21)OCO3 (centres undefined),2.2,2,7
COc1ccc2oc(-c3ccccc3[N+](=O)[O-])cc(=O)c2c1,0.51,18,16*
CCOc1ccc2nc(SCC3CC3(Cl)Cl)[nH]c2c1 (centres undefined),.,29,.
COc1cccc(-c2nnc3sc(-c4ccc(C)cc4)nn23)c1,-0.2,68*,33*
Cn1c(=O)c2c(nc(CN3CCN(C(=O)c4ccco4)CC3)n2Cc2ccccc2)n(C)c1=O,0.45,-1,4
COc1ccc(-n2c(SCc3cccnc3)nc3c(c2=O)SCC3)cc1OC,-0.47,-1,2
O=C(Nc1ccc(Cl)c(Cl)c1)N1N=CCC1c1ccccc1 (centres undefined),-1.4,2,3
COc1cccc(-c2nn(C)c3sc(C(=O)NCc4ccc(C)cc4)cc23)c1,1.4,.,1
C=CCn1c(COc2cccc(C)c2)nnc1SCC(=O)c1c[nH]c2c(CC)cccc12,.,1,4
CSC1=NC2(CC(c3ccccc3)Oc3cc(O)ccc32)CC(C)(C)N1 (centres undefined),-4*,2,6
CCCCCC(=O)Nc1cccc(C2=NOC3(C2)C[C@@H](C(N)=O)N(C(=O)CC(c2ccccc2)c2ccccc2)C3)c1 (some centres undefined),.,2,.
COc1ccc(Nc2nc(-c3sc(NC(C)=O)nc3C)cs2)cc1,-0.77,.,23*
Cc1ccc(CCNC(=O)C2CC(c3ccc(C(F)(F)F)cc3)=NO2)cc1 (centres undefined),.,0,.
Cc1cccc(-n2cnc3c(sc4nc(N5CCOCC5)c5c(c43)CCCC5)c2=O)c1,.,-5,.
CCCNc1sc(S(=O)(=O)CCC)nc1S(=O)(=O)c1ccc(C)cc1,0.028,-3,2
O=C(CN1CCN(S(=O)(=O)c2ccc(Br)cc2)CC1)N/N=C/c1ccc(Cl)c([N+](=O)[O-])c1,.,0,13*
Cc1cc(NC(=O)CSc2nnc3c(C)cc4c(C)ccc(C)c4n23)no1,.,94*,57*
SMILES,ROMK primary,bCat nuc transl,MT stabilize HCS
O=C(NC(CC(=O)N1CCN(c2ccc([N+](=O)[O-])cc2)CC1)c1ccccc1)c1ccccc1Cl (centres undefined),-0.45,.,3
CCC(=O)Nc1ccc2nc(C3CC3)n(Cc3ccccc3)c(=O)c2c1,.,-3,1
COc1ccc(N2CCN(C(=O)CN(C)S(=O)(=O)c3cc(C)ccc3OC)CC2)cc1,0.65,0,5
NC(=O)C1=C[C@H](C2CCCCC2)C[C@H](OCc2ccc(CO)cc2)O1,.,-2,3
COc1ccc(-c2cc(=O)c3ccccc3o2)cc1,.,1,.
COc1ccccc1N1CCN(CC(O)COCCOc2ccc(Br)cc2)CC1 (centres undefined),.,-3,3
Cc1cccc(OCCCCCNCCO)c1,-0.0035,3,3
Cc1nc(SCC(=O)c2ccccc2)c(C#N)c(-c2ccco2)c1C(=O)NCc1ccco1,-0.6,-3,4
CCC(=O)N(CCc1ccc(OC)c(OC)c1)Cc1cc2ccc(C)cc2n2nnnc12,-0.016,0,3
CN1CCN(C(=O)CNc2ccc(C(F)(F)F)cc2[N+](=O)[O-])CC1,-1.3,-2,1
CCOC(=O)c1[nH]c2ccccc2c1NC(=S)Nc1ccccc1,-0.54,-4,3
COc1ccc(-n2cccc2C=O)cc1,0.045,1,2
Cc1cc(C)cc(NC2=NC3(CCCCC3)N=C(N)N2)c1,.,9,47*
OCCN1CCN(CC(O)C(F)(F)F)CC1 (centres undefined),0.15,-4,4
Cc1cccc(C2c3[nH]c4ccccc4c3CCN2C(=O)c2cc(CC(C)C)[nH]c(=O)n2)n1 (centres undefined),0.46,1,2
COc1ccc(-c2cc([C@H]3[C@@H]4C=CCC[C@@]4(C)C(=O)N3Cc3ccccc3)ccc2F)cc1OC,.,-1,.
CCN1C/C(=C/c2cccc([N+](=O)[O-])c2)C(=O)/C(=C/c2cccc([N+](=O)[O-])c2)C1,0.1,13,42*
CC(C(=O)NC(C)(C)C)N(Cc1cccs1)C(=O)CCN1CCc2ccccc21 (centres undefined),-0.18,-2,2

# Screening results from PubChem BioAssay.
